Data published in ChEMBL document CHEMBL3124900, “Discovery and early clinical evaluation of BMS-605339, a potent and orally efficacious tripeptidic acylsulfonamide NS3 protease inhibitor for the treatment of hepatitis C virus infection” (J Med Chem, 2014).
Each block holds one compound with its values, some of them ahead of it. The source made the active and inactive calls. The calls are words filed in the database; no cut-off is given here.

Columns and labels:
[1] = AUC in intraduodenally dosed Sprague-Dawley rat plasma measured over 4 hrs by LC/MS/MS analysis; type: ADME, organism-based; set-up: time < 4 hr, route intraduodenal; conditions: Sprague-Dawley, plasma
Summary of the method: (§1)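 Abbreviated rat screen: surgically prepared rats were dosed intraduodenally. Plasma was sampled over 4 h, and liver was collected at the 4 h end point. Plasma was precipitated with two volumes of ACN plus internal standard. Liver was weighed and homogenized in 2 volumes of 20% Hanks buffered salt solution/80% ACN. Both were quantified by LC/MS/MS.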

[2] = Apparent terminal half life in Sprague-Dawley rat at 5 mg/kg, iv by LC/MS/MS analysis; type: ADME, organism-based; set-up: dose 5 mg/kg, route intravenous; conditions: in vivo, read-out: betat1/2(app) (converted)
[3] = Whole body plasma clearance in Sprague-Dawley rat at 5 mg/kg, iv by LC/MS/MS analysis; type: ADME, organism-based; set-up: dose 5 mg/kg, route intravenous
[4] = test system: Hepatitis C virus; experiment: Antiviral activity against Hepatitis C virus genotype 1b Con1 after 4 days by cell-based replicon assay; type: functional, organism-based, Hepacivirus hominis; conditions: isolate Con1, 96 h
[5] = Inhibition of Hepatitis C virus genotype 1a H77 recombinant NS3/4A protease expressed in Escherichia coli BL21 (DE3) cell using Ac-Asp-Glu-Asp(EDANS)-Glu-Glu-Abu[C(O)-O]-Ala-Ser-Lys(DABCYL)-NH2 as substrate by FRET assay; set-up: species or system Hepatitis C virus (isolate H77)
[6] = Drug uptake in iv dosed Sprague-Dawley rat liver measured after 24 hrs by LC/MS/MS analysis; type: ADME, organism-based; conditions: read-out: Drug uptake
[7] = Drug uptake in Sprague-Dawley rat liver at 15 mg/kg, po administered via gavage measured after 24 hrs by LC/MS/MS analysis; type: ADME, organism-based; set-up: dose 15 mg/kg, route oral; conditions: read-out: Drug uptake
Summary of the method: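 Rats were dosed orally at 15 mg/kg, and liver and plasma were collected 24 h post-dose. Plasma was treated with two volumes of ACN containing internal standard. Tissue was homogenized in 2 volumes of 20% HBSS/80% ACN. Analysis was by LC/MS/MS on a C18 column at 60 °C, using an ammonium formate/formic acid water–methanol gradient, SRM detection and a 5 nM LLQ.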

[8] = Cytotoxicity against human HuH7 cells; type: cell-based; conditions: Huh-7 cells
[9] = AUC in Sprague-Dawley rat at 15 mg/kg, po administered via gavage by LC/MS/MS analysis; type: ADME, organism-based; set-up: dose 15 mg/kg, route oral; conditions: plasma
[10] = test system: Liver; experiment: Drug uptake in intraduodenally dosed Sprague-Dawley rat liver measured per gm of tissue over 4 hrs by LC/MS/MS analysis; type: ADME, organism-based; conditions: in vivo, other; summary of the method: as §1
[11] = Oral bioavailability in Sprague-Dawley rat at 15 mg/kg administered via gavage by LC/MS/MS analysis; type: ADME, organism-based; conditions: in vivo
[12] = Half life in rat liver microsomes at 3 uM by LC/MS/MS analysis; type: ADME
Summary of the method: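 Pooled liver microsomes were run in triplicate per species. Each incubation held 3 μM test compound in 0.1 M potassium phosphate pH 7.4 at 37 °C, with 0.9 mg/mL microsomal protein, 0.033 mM MgCl2 and an NADPH-regenerating system. Proteins were precipitated with two volumes of ACN containing internal standard, and supernatants were analysed by LC/MS/MS.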

[13] = Genotoxicity in micronucleus (unknown origin)
[14] = test system: Hepatitis C virus; experiment: Antiviral activity against Hepatitis C virus genotype 1a H77 assessed as inhibition of HCV replicon-encoded Renilla luciferase reporter activity after 4 days by cell-based HCV replicon assay; type: functional, organism-based, Hepacivirus hominis; conditions: genotype 1a H77, 96 h
[15] = test system: Homo sapiens; experiment: Cardiovascular toxicity in Hepatitis C virus genotype 1 infected human assessed as junctional rhythm disturbances at 120 mg, po by electrocardiography; type: organism-based; conditions: in vivo
[16] = test system: Homo sapiens; experiment: Cardiovascular toxicity in Hepatitis C virus genotype 1 infected human assessed as PR-interval prolongation at 120 mg, po by electrocardiography; type: organism-based; conditions: in vivo
[17] = test system: Homo sapiens; experiment: Cardiovascular toxicity in Hepatitis C virus genotype 1 infected human assessed as mild bradycardia at 120 mg, po by electrocardiography; type: organism-based; conditions: in vivo
[18] = test system: Homo sapiens; experiment: Cardiovascular toxicity in healthy human assessed as junctional rhythm disturbances at 120 mg, po by electrocardiography; type: organism-based; conditions: in vivo
[19] = test system: Homo sapiens; experiment: Cardiovascular toxicity in healthy human assessed as PR-interval prolongation at 120 mg, po by electrocardiography; type: organism-based; conditions: in vivo
[20] = test system: Homo sapiens; experiment: Cardiovascular toxicity in healthy human assessed as mild bradycardia at 120 mg, po by electrocardiography; type: organism-based; conditions: in vivo
[21] = test system: Hepatitis C virus; experiment: Antiviral activity against Hepatitis C virus genotype 1 infected in human assessed as reduction in plasma viral load administered orally measured after 12 hrs; type: functional, organism-based; conditions: Hepacivirus hominis
Summary of the method: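 HCV genotype 1-infected subjects received single oral doses of 10, 60 or 120 mg. Plasma HCV RNA was followed, and mean log10 reduction in viral load was read 12 h after dosing.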

[22] = Terminal half life in po dosed human; type: ADME, organism-based; conditions: in vivo, read-out: beta t1/2 (converted)
[23] = Tmax in po dosed human; type: ADME, organism-based; conditions: in vivo
[24] = test system: Salmonella typhimurium; experiment: Mutagenicity in Salmonella typhimurium by Ames test; type: toxicity, organism-based; conditions: salmonella enterica subsp. enterica serovar typhimurium
[25] = biological target: Cytochrome P450 3A4 (Homo sapiens, UniProt P08684); experiment: Inhibition of CYP3A4 (unknown origin); type: ADME
[26] = Binding affinity to P-glycoprotein (unknown origin); type: ADME; conditions: human
[27] = Drug uptake into human hepatocytes by silicone oil layer method; type: ADME, cell-based, Hepatocyte
[28] = Drug uptake into dog hepatocytes by silicone oil layer method; type: ADME, cell-based, Canis lupus familiaris, Hepatocyte
[29] = Drug uptake into Sprague-Dawley rat hepatocytes by silicone oil layer method; type: ADME, cell-based, Hepatocyte
[30] = Ratio of drug level in liver to plasma in Beagle dog at 14 mg/kg, po measured after 24 hrs by LC/MS/MS analysis; type: ADME, organism-based, Canis lupus familiaris; set-up: dose 14 mg/kg, route oral
Summary of the method: (§2)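 Single oral dose (dog 14 mg/kg, rat 15 mg/kg), with liver and plasma sampled 24 h post-dose. Plasma was precipitated with two volumes of ACN containing internal standard and centrifuged. Tissue was weighed and homogenized in 2 volumes of 20% Hanks buffer/80% ACN. LC/MS/MS used a C18 column at 60 °C, ammonium formate/formic acid water–methanol gradient, and SRM detection. LLQ was 5 nM. Ratio is liver over plasma level.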

[31] = Ratio of drug level in liver to plasma in Sprague-Dawley rat at 15 mg/kg, po administered via gavage measured after 24 hrs by LC/MS/MS analysis; type: ADME, organism-based; set-up: dose 15 mg/kg, route oral; summary of the method: as §2
[32] = Oral bioavailability in cynomolgus monkey at 3 mg/kg administered via gavage by LC/MS/MS analysis; type: ADME, organism-based, Macaca fascicularis; conditions: in vivo
[33] = Oral bioavailability in Beagle dog by LC/MS/MS analysis; type: ADME, organism-based, Canis lupus familiaris; conditions: in vivo
[34] = test system: Human immunodeficiency virus; experiment: Antiviral activity against Human immunodeficiency virus; type: functional, organism-based
[35] = test system: Canine parainfluenza virus; experiment: Antiviral activity against Canine parainfluenza virus; type: functional
[36] = test system: Bovine viral diarrhea virus 1; experiment: Antiviral activity against Bovine viral diarrhea virus; type: functional, organism-based

Cytochrome P450 3A4, sequence (P08684 whole entry): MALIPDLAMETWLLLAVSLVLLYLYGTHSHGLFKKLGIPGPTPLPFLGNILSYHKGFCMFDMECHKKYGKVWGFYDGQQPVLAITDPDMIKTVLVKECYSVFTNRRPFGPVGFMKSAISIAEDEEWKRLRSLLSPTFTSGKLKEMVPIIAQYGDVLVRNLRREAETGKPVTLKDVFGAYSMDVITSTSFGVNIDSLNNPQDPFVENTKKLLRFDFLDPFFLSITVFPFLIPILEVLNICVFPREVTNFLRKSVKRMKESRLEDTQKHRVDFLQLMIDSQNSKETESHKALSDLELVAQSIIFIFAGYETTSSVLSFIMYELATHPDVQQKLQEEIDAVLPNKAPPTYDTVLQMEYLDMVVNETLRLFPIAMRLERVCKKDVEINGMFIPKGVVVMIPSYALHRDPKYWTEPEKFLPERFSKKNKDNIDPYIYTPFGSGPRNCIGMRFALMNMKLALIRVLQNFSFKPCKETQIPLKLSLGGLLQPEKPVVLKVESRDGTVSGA

AUC at 4 h [1]: 0.28 µM·h
half-life [2]: 9.8 h
clearance [3]: 182 mL/min/kg
EC50 [4]: 19 nM
IC50 [5]: 2 nM
concentration at 24 h [6]: 8 µM
concentration at 24 h [7]: 4.2 µM
AUC [9]: 0.37 µM·h
Drug uptake [10]: 232200 ng
SMILES: C=C[C@@H]1C[C@]1(NC(=O)[C@@H]1C[C@@H](Oc2ncc(OC)c3ccccc23)CN1C(=O)[C@@H](NC(=O)OC(C)(C)C)C(C)(C)C)C(=O)NS(=O)(=O)C1CC1
CC50 [8]: 76000 nM

AUC at 4 h [1]: 5.5 µM·h
half-life [2]: 6.6 h
clearance [3]: 7 mL/min/kg
EC50 [4]: 25 nM
IC50 [5]: 1 nM
bioavailability [11]: 6%
AUC [9]: 2.08 µM·h
Drug uptake [10]: 36160 ng
SMILES: C=C[C@@H]1C[C@]1(NC(=O)[C@@H]1C[C@@H](Oc2nccc3c(Cl)cccc23)CN1C(=O)[C@@H](NC(=O)OC(C)(C)C)C(C)(C)C)C(=O)NS(=O)(=O)C1CC1
CC50 [8]: 38000 nM

half-life [2]: 2.9 h
clearance [3]: 7.8 mL/min/kg
EC50 [4]: 33 nM
IC50 [5]: 2 nM
bioavailability [11]: 28%
AUC [9]: 10.5 µM·h
SMILES: C=C[C@@H]1C[C@]1(NC(=O)[C@@H]1C[C@@H](Oc2nccc3cc(OC)ccc23)CN1C(=O)[C@@H](NC(=O)OC(C)(C)C)C(C)C)C(=O)NS(=O)(=O)C1CC1
CC50 [8]: > 100000 nM

AUC at 4 h [1]: 10.4 µM·h
half-life at 3 µM [12]: > 1 h
half-life [2]: 4.4 h
EC50 [4]: 2.8 nM
EC50 [14]: 8.3 nM
half-life [22]: 4 h
Tmax [23]: 1.5 h
IC50 [25]: 2000 nM
Activity [26]: Active
Km [27]: 1.4 µM
Km [28]: 1.4 µM
Km [29]: 1.4 µM
Kp at 24 h [30]: 75
Kp at 24 h [31]: 136
bioavailability [32]: < 1%
bioavailability [33]: 51%
bioavailability [11]: 18%
AUC [9]: 14.1 µM·h
Drug uptake [10]: 64710 ng
SMILES: C=C[C@@H]1C[C@]1(NC(=O)[C@@H]1C[C@@H](Oc2nccc3cc(OC)ccc23)CN1C(=O)[C@@H](NC(=O)OC(C)(C)C)C(C)(C)C)C(=O)NS(=O)(=O)C1CC1
Activity [13]: Non-toxic
Activity [15]: Toxic
Activity [16]: Toxic
Activity [17]: Toxic
Activity [18]: Toxic
Activity [19]: Toxic
Activity [20]: Toxic
Activity [21]: Dose-dependent effect
Activity [24]: Non-toxic
Activity [34]: inactive
Activity [35]: inactive
Activity [36]: inactive
CC50 [8]: > 100000 nM

half-life [2]: 3.1 h
clearance [3]: 27 mL/min/kg
EC50 [4]: 2 nM
IC50 [5]: 1 nM
bioavailability [11]: 2%
AUC [9]: 0.194 µM·h
SMILES: C=C[C@@H]1C[C@]1(NC(=O)[C@@H]1C[C@@H](Oc2ncc(OC)c3cc(OC)ccc23)CN1C(=O)[C@@H](NC(=O)OC(C)(C)C)C(C)(C)C)C(=O)NS(=O)(=O)C1CC1
CC50 [8]: 45000 nM

AUC at 4 h [1]: 0.75 µM·h
half-life [2]: 2.2 h
clearance [3]: 19 mL/min/kg
EC50 [4]: 60 nM
IC50 [5]: 7 nM
AUC [9]: 2.67 µM·h
Drug uptake [10]: 28094 ng
SMILES: C=C[C@@H]1C[C@]1(NC(=O)[C@@H]1C[C@@H](Oc2nccc3ccccc23)CN1C(=O)[C@@H](NC(=O)OC(C)(C)C)C(C)(C)C)C(=O)NS(=O)(=O)C1CC1
CC50 [8]: > 100000 nM
